Laboratory results from ChEMBL document CHEMBL4513216, “Probing the Open Global Health Chemical Diversity Library for Multistage-Active Starting Points for Next-Generation Antimalarials” (ACS Infect Dis, 2020).

Assay: Toxicity liver stage against HepG2, at 10uM
Assay type: cell-based
Parameters: test concentration 10 uM, cell line HepG2-A16-CD81EGFP
Conditions: human, HepG2-A16-CD81EGFP cells; read-out: INHIBITION
In short: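 Uninfected HepG2-A16-CD81EGFP cells, 3 × 10^3 per well, 1536-well, plated on prespotted compound at 10 μM final, parasite-free screening media added to match infected plates; puromycin 10 μM positive, DMSO 0.5% negative; run in parallel with 48 h PbLuc assay at 37 °C, 5% CO2; viability by CellTiter-Glo luminescence, normalized to controls.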
For `Cc1ccc(CNc2ccccc2SCCC(N)=O)s1`, the cytotoxicity at 10 µM was 10.6%. Work on `COc1ccc(OC)c(C(=O)N2CCC(Nc3cccnc3)CC2)c1` yielded a cytotoxicity at 10 µM of -138%. In the case of `CCN1CCN(C(=O)c2cc(C(F)(F)F)n[nH]2)[C@H]2CS(=O)(=O)C[C@H]21`, the cytotoxicity at 10 µM is reported as -3.77%. In the case of `Cn1c(N)nnc1SCc1cc(Br)ccc1Cl`, the cytotoxicity at 10 µM is reported as -21.7%. With `NC(=O)c1cc(NC(=O)NCCc2cc(F)cc(F)c2)ccc1F` the cytotoxicity at 10 µM was -9.58%. With `CSCc1noc(CNS(=O)(=O)c2cccc(C(=O)NC3CC3)c2)n1` the cytotoxicity at 10 µM was -2.51%. For `COc1ccc(F)cc1CN1CCN(Cc2nccn2C)C(C)C1` (configuration not stated), the cytotoxicity at 10 µM was 2.01%. Work on `CNC(=O)c1cccc(CC2COCCN(Cc3ccsc3)C2)n1` (configuration not stated) yielded a cytotoxicity at 10 µM of -0.257%. For `Cn1ccc(C(=O)NC2CCC23CCN(Cc2ccc(F)cc2)CC3)c1` (configuration not stated), the cytotoxicity at 10 µM was -147%. With `COC(=O)CCCN(C)C(c1cccnc1)c1ccc(F)cc1F` (configuration not stated) the cytotoxicity at 10 µM was -0.665%. Work on `CCC1=N[C@@]2(CC[C@@H]3CN(Cc4ccccc4F)C[C@@H]32)C(=O)N1` yielded a cytotoxicity at 10 µM of -1.22%. Compound `CNc1nc(C2CCCCN2C(=O)C(C)(C)OC)nc2c1CN(C)CC2` (configuration not stated) has a cytotoxicity at 10 µM of -6.61%. In the case of `Cc1cc(C)nc(N2CCCC2c2[nH]ncc2C(=O)N(C)C)n1` (configuration not stated), the cytotoxicity at 10 µM is reported as -1.51%. For `CCn1ccnc1CN1CCN(CCc2ccncc2)CC1C` (configuration not stated), the cytotoxicity at 10 µM was -3.04%. With `Cc1n[nH]c(=O)c2c(NC(=O)CN3CCCC(C(F)(F)F)C3)oc(C)c12` (configuration not stated) the cytotoxicity at 10 µM was -4.87%. With `Cc1nc(CN2CCCn3cnc(COCC4CC4)c3C2)cs1` the cytotoxicity at 10 µM was 7.04%. Compound `CCCC1SCCN1C(=O)c1ccc(-n2ncc(C#N)c2N)cc1` (configuration not stated) has a cytotoxicity at 10 µM of 9.15%. For `Cc1nnc(C(C)N2CCCN(Cc3ccc(C#N)cc3)CC2)o1` (configuration not stated), the cytotoxicity at 10 µM was -11.1%. Compound `CC(C)NC(=O)[C@H]1C[C@H]2OCC[C@H]2N(Cc2ccc3ccccc3n2)C1` has a cytotoxicity at 10 µM of -56.3%. For `CCOCC1CN(Cc2ccc3c(c2)OCO3)Cc2nccn2C1` (configuration not stated), the cytotoxicity at 10 µM was -126%. With `O=C(NS(=O)(=O)c1ccccc1)c1ccccc1F` the cytotoxicity at 10 µM was 11.4%. With `CC(O)CN1CCC(CN(C)Cc2cc(C#N)ccc2F)CC1` (configuration not stated) the cytotoxicity at 10 µM was 2.05%. For `O=C(c1cscn1)N1CCCC2(CCN2Cc2cccc(F)c2)C1` (configuration not stated), the cytotoxicity at 10 µM was -112%. With `CCn1nc(C(=O)N2CCCC(n3cncn3)C2)ccc1=O` (configuration not stated) the cytotoxicity at 10 µM was -3.3%. Work on `CCCN(C(=O)c1ccncc1)c1nc2c(s1)CCc1c-2cnn1C` yielded a cytotoxicity at 10 µM of -14.6%. `CC(=O)N1CCC(n2ccc(-c3cnc(N4CCOCC4)nc3)n2)CC1` showed a cytotoxicity at 10 µM of -10.4%. With `OC1(CNc2ccc(Br)cn2)CCOCC1` the cytotoxicity at 10 µM was 6.91%. Compound `O=C(NCCC1=CCCCC1)C1CCN(c2ccc3nncn3n2)CC1` has a cytotoxicity at 10 µM of -2.96%. Work on `COCC(=O)N1CCC2(CC1)COCCN2Cc1ccc(F)cc1` yielded a cytotoxicity at 10 µM of -73.4%. In the case of `CC(C)CN1CC(C(=O)NCCc2ccc(OC(F)F)cc2)CC1=O` (configuration not stated), the cytotoxicity at 10 µM is reported as 5.04%. With `Cn1nnnc1SCCNC(=O)c1cccc2ccnn12` the cytotoxicity at 10 µM was -59.1%. `CC(C)(C)n1ncc2c(=O)n(CC(=O)NCc3ccco3)cnc21` showed a cytotoxicity at 10 µM of -1.6%. With `COCc1csc(NC(=O)NCc2ncccc2C)n1` the cytotoxicity at 10 µM was -2.6%. Compound `Cc1noc(C)c1CN1CC[C@H]2OCC[C@@H](C(=O)N3CCCO3)[C@H]2C1` has a cytotoxicity at 10 µM of 2%. `O=C(Nc1cccc(F)c1)C1CCCN1c1nccs1` (configuration not stated) showed a cytotoxicity at 10 µM of -4.72%. Compound `Cc1nn(C)c(C)c1C1CCCN1CC(=O)Nc1cc(C(C)C)no1` (configuration not stated) has a cytotoxicity at 10 µM of 2.07%. With `COc1cccc(N2CCN(C(=O)c3noc4c3CCCCC4)CC2)c1` the cytotoxicity at 10 µM was 9.4%. Compound `N#Cc1cccnc1N1CCN(C(=O)c2cccs2)CC1` has a cytotoxicity at 10 µM of 10.4%. In the case of `Cc1ccc(S(=O)(=O)N(C)CC(N)=O)c(Cl)c1`, the cytotoxicity at 10 µM is reported as 5.79%. `O=C(c1ccsc1)N1C[C@H]2CN(Cc3cccc(F)c3)C(=O)[C@H]2C1` showed a cytotoxicity at 10 µM of 0.98%. `COCCC(=O)NCCc1nc2cc(-c3ccc(OC)cc3)ncn2n1` gave a cytotoxicity at 10 µM of 10.5%. `NC(=O)C1(CCCc2ccccn2)CCCN(c2ncccn2)C1` (configuration not stated) gave a cytotoxicity at 10 µM of -5.69%. In the case of `CNS(=O)(=O)c1ccc(CNC(=O)NCC2CCC2)cc1`, the cytotoxicity at 10 µM is reported as 6.26%. Compound `COc1ccccc1C(=O)N1CCNCC1C(N)=O` (configuration not stated) has a cytotoxicity at 10 µM of 1.96%. For `COC(=O)[C@H](C)NC(=O)c1cnc(Cc2ccc(F)cc2)s1`, the cytotoxicity at 10 µM was -10.9%. For `CN(C)C1CCCN(C(=O)NCCNC(=O)C2CCCCC2)C1` (configuration not stated), the cytotoxicity at 10 µM was -1.69%. With `CC1=Nc2c(c(=O)[nH]n2C2CCCCC2)C(c2cccnc2)S1` (configuration not stated) the cytotoxicity at 10 µM was 6.72%. `Cc1noc(C2CCCN(C(=O)c3cc(-c4ccccc4)on3)C2)n1` (configuration not stated) showed a cytotoxicity at 10 µM of -7.14%. Work on `O=C(c1cc(COc2ccc3c(c2)OCO3)[nH]n1)N1CCCC(O)C1` (configuration not stated) yielded a cytotoxicity at 10 µM of -8.07%. Work on `COCCC1(CNC(=O)NCC2CCCN(C)C2)CCC1` (configuration not stated) yielded a cytotoxicity at 10 µM of -1.11%. For `O=C(O)[C@@H]1CN(C(=O)CCCc2ccc(F)cc2)C[C@H]1C1CC1`, the cytotoxicity at 10 µM was 0.832%. `O=C(c1ccoc1)N1CC[C@@H]2[C@H]1CCC(=O)N2c1ccccc1` showed a cytotoxicity at 10 µM of -0.362%. Compound `CCn1cc(NS(=O)(=O)c2ccc(F)cc2)c(C(=O)NCC(C)C)n1` has a cytotoxicity at 10 µM of 6.6%. In the case of `Cc1n[nH]cc1CNCC1(c2cccc(F)c2)CCOCC1`, the cytotoxicity at 10 µM is reported as 6.48%. With `Cc1cn2c(n1)CCC(NC(=O)CCC1CC1)C2` (configuration not stated) the cytotoxicity at 10 µM was -9.69%. Work on `CN(C)C(=O)NC1COC2(CCN(Cc3ccccc3)CC2)C1` (configuration not stated) yielded a cytotoxicity at 10 µM of 4.14%. In the case of `CN(C)c1nccnc1C1CCN(c2cnccn2)CC1`, the cytotoxicity at 10 µM is reported as 4.58%. For `Cc1cc(NC(=O)NCc2nncn2C)ccc1OC(C)C`, the cytotoxicity at 10 µM was 6.23%. `Cn1nc(CN2CCCCC(N)C2)c2c(Cl)cccc21` (configuration not stated) gave a cytotoxicity at 10 µM of -5.99%. Compound `COc1ccc(F)cc1S(=O)(=O)NCC(O)c1sccc1C` (configuration not stated) has a cytotoxicity at 10 µM of -0.269%. With `CC(C)Nc1ncnc2c1CCN(Cc1nccn1C)CC2` the cytotoxicity at 10 µM was 0.507%. `Cc1cnn(CCNCc2csc(COc3ccccc3)n2)c1` showed a cytotoxicity at 10 µM of 1.77%. With `CC(C)C(=O)N1CCN(C(=O)CCc2nnc(-c3ccccc3)o2)CC1` the cytotoxicity at 10 µM was -4.66%. In the case of `CC(=O)c1cc(Br)cc(F)c1OCC(=O)NC(C)C`, the cytotoxicity at 10 µM is reported as -9.46%. `Cc1cccc2ncnc(N3CCOC(C)C3)c12` (configuration not stated) showed a cytotoxicity at 10 µM of 0.00648%. For `O=C(NCc1cccc(C(F)(F)F)c1)C(c1cccnc1)N1CCCC1` (configuration not stated), the cytotoxicity at 10 µM was 6.63%. In the case of `O=C(NCCNc1ncccn1)C1CCN(C(=O)c2ccoc2)CC1`, the cytotoxicity at 10 µM is reported as -12.6%. `CCc1cccc(NS(=O)(=O)c2cc3c(c(C(=O)O)c2)OCCO3)c1` showed a cytotoxicity at 10 µM of 2.89%. In the case of `O=C(NCC(Cc1cccc(F)c1)N1CCCC1=O)c1ccccc1` (configuration not stated), the cytotoxicity at 10 µM is reported as -12.2%. For `Cc1cnc(C(=O)N2CCN(Cc3csc(C)n3)CC2)cn1`, the cytotoxicity at 10 µM was -132%. `Cc1ccc(S(=O)(=O)c2ncccc2CN2CCOCC2)cc1` gave a cytotoxicity at 10 µM of -41%. Compound `CC1(C)[C@H](Cc2cc(CN3CCOCC3)on2)C[C@@H]1NC(=O)C1CCC1` has a cytotoxicity at 10 µM of -6.67%. `O=C1C(NCc2ccc3c(c2)CCO3)CCN1Cc1ccccc1` (configuration not stated) gave a cytotoxicity at 10 µM of 6.39%. In the case of `N#CCCCOc1cccnc1NC(=O)CCC1CCCC1`, the cytotoxicity at 10 µM is reported as -2.08%. Compound `CN(C)C(=O)CN1CCC2(CCN(C(=O)N3CCCC3)CC2)C1=O` has a cytotoxicity at 10 µM of 2.7%. For `Cc1[nH]c(C2(N)CCCCC2)nc(=O)c1C`, the cytotoxicity at 10 µM was -0.846%. With `Cc1cc(=O)n(C)cc1NC(=O)Cc1cccc(F)c1` the cytotoxicity at 10 µM was -3.86%. Work on `O=C1Nc2ccccc2/C1=C1\CCCN1` yielded a cytotoxicity at 10 µM of 5.02%. Work on `CCn1ccc2cc(NC(=O)CC3CCCO3)ccc21` (configuration not stated) yielded a cytotoxicity at 10 µM of 2.5%. `CC(=O)Cc1c(C)nn(-c2cncc(N)c2)c1C` gave a cytotoxicity at 10 µM of -4.05%. In the case of `Cc1cc(C)n(CC(=O)N2CCCCC2CCc2cccs2)c(=O)n1` (configuration not stated), the cytotoxicity at 10 µM is reported as 6.93%. With `Cc1[nH]ccc1C(=O)N1CCC(c2nnc(Cn3cccn3)n2C)CC1` the cytotoxicity at 10 µM was -11.5%.
